Calls of active or inactive are those of the source. The rule behind the calls is not given here.
Key:
[1] = target: Urease subunit alpha/Urease subunit beta (Helicobacter pylori (strain ATCC 700392 / 26695) (Campylobacterpylori)) (UniProt P69996+P14916); experiment: Inhibition of Helicobacter pylori urease assessed as ammonia production at 100 uM preincubated for 3 hrs measured by indophenol method
[2] = target: Urease subunit alpha/Urease subunit beta (Helicobacter pylori (strain ATCC 700392 / 26695) (Campylobacterpylori), UniProt P69996); experiment: Inhibition of Helicobacter pylori urease assessed as ammonia production preincubated for 3 hrs measured by indophenol method
Procedure, shortened: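 Enzyme came from H. pylori broth cultures (2.0 × 10⁸ CFU/mL), which were pelleted at 5000 g and 4 °C, washed twice in PBS at pH 7.4, and stored at −80 °C. Urease and test compound were pre-incubated for 3 h at room temperature. Ammonia production was then quantified by the Weatherburn indophenol method.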

Sequence of Urease subunit alpha/Urease subunit beta (Helicobacter pylori (strain ATCC 700392 / 26695) (Campylobacterpylori)) (P14916 whole entry, looked up): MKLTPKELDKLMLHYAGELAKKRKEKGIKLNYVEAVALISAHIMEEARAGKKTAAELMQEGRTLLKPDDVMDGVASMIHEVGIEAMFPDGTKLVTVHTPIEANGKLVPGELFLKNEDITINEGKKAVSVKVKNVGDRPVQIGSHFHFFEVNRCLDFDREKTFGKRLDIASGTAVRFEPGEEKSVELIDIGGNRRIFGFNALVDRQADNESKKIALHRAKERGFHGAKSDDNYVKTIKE
Sequence of Urease subunit alpha/Urease subunit beta (Helicobacter pylori (strain ATCC 700392 / 26695) (Campylobacterpylori)) (P69996 whole entry, looked up): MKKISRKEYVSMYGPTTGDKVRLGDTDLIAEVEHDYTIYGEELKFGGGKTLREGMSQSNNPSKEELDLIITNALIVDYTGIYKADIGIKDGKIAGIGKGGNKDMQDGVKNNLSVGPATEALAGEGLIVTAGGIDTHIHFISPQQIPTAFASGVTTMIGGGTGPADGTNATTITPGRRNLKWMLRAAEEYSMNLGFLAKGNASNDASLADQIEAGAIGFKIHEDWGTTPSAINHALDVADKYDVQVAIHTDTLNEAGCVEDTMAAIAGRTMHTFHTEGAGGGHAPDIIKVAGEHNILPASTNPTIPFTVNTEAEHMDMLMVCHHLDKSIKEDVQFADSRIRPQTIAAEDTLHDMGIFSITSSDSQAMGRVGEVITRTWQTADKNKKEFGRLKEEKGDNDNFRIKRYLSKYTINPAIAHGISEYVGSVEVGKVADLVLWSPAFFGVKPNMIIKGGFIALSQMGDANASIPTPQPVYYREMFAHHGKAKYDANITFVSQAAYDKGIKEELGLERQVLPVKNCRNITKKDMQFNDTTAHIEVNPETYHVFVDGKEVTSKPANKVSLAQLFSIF
Sequence of Urease subunit alpha/Urease subunit beta (P69996 whole entry): as the sequence (P69996 whole entry, looked up) above
Sequence of Urease subunit alpha/Urease subunit beta (P14916 whole entry, further chain): as the sequence (P14916 whole entry, looked up) above

Structure (SMILES) | inhibition [1] | IC50 [2]
CC(=O)NO [ACETOHYDROXAMIC ACID] | 85.2% | 46.3 µM
O=C1C=C(NCCN2CCOCC2)C(=O)C=C1NCCN1CCOCC1 | 81.6% | 27.3 µM
O=C1C=C(NCCNc2ccccc2)C(=O)C=C1NCCNc1ccccc1 | inactive | –
O=C1C=C(NC2CCCC2)C(=O)C=C1NC1CCCC1 | 68.8% | 35.4 µM
O=C1C=C(NC2CC2)C(=O)C=C1NC1CC1 | inactive | –
O=C1C=C(NC2CCCCC2)C(=O)C=C1NC1CCCCC1 | 62.7% | 41.5 µM
CC(C)NC1=CC(=O)C(NC(C)C)=CC1=O | inactive | –

From ChEMBL document CHEMBL2057109, “Synthesis, biological evaluation, and molecular docking studies of 2,5-substituted-1,4-benzoquinone as novel urease inhibitors” (Bioorg Med Chem, 2012)
